Assay results published in ChEMBL document CHEMBL1138555, “N-acylated and N,N'-diacylated imidazolidine-2-thione derivatives and N,N'-diacylated tetrahydropyrimidine-2(1H)-thione analogues: synthesis and antiproliferative activity” (Eur J Med Chem, 2009).

Legend:
OVCAR-3 = test: Growth inhibition of human OVCAR-3 cells after 48 hrs by sulforhodamine B assay; format: functional; conditions: OVCAR-3, 48 h
How it was run: (§1)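 NCI screen panel. Five 10-fold concentrations from 10^-4 to 10^-8 M. Exposure for the last 48 h of a 72 h incubation. Growth estimated by sulforhodamine B protein assay. GI50 is the concentration giving 50% growth inhibition. Where that level was not reached or was exceeded, the value is given as above or below the highest or lowest concentration tested.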

HOP-62 = test: Growth inhibition of human HOP62 cells after 48 hrs by sulforhodamine B assay; format: functional; conditions: HOP-62, 48 h; how it was run: as §1
DU-145 = test: Growth inhibition of human DU145 cells after 48 hrs by sulforhodamine B assay; format: functional; conditions: DU-145, 48 h; how it was run: as §1
SF-539 = test: Growth inhibition of human SF539 cells after 48 hrs by sulforhodamine B assay; format: functional; conditions: SF-539, 48 h; how it was run: as §1
MCF7 = test: Growth inhibition of human MCF7 cells after 48 hrs by sulforhodamine B assay; format: functional; conditions: MCF7, 48 h; how it was run: as §1
IGROV-1 = test: Growth inhibition of human IGROV1 cells after 48 hrs by sulforhodamine B assay; format: functional; conditions: IGROV-1, 48 h; how it was run: as §1
BT-549 = test: Growth inhibition of human BT549 cells after 48 hrs by sulforhodamine B assay; format: functional; conditions: BT-549, 48 h; how it was run: as §1
NCI-H23 = test: Growth inhibition of human NCI-H23 cells after 48 hrs by sulforhodamine B assay; format: functional; conditions: NCI-H23, 48 h; how it was run: as §1
HCT-15 = test: Growth inhibition of human HCT15 cells after 48 hrs by sulforhodamine B assay; format: functional; conditions: HCT-15, 48 h; how it was run: as §1
SF-268 = test: Growth inhibition of human SF268 cells after 48 hrs by sulforhodamine B assay; format: functional; conditions: SF-268, 48 h; how it was run: as §1
NCI-H522 = test: Growth inhibition of human NCI-H522 cells after 48 hrs by sulforhodamine B assay; format: functional; conditions: NCI-H522, 48 h; how it was run: as §1
SW-620 = test: Growth inhibition of human SW620 cells after 48 hrs by sulforhodamine B assay; format: functional; conditions: SW-620, 48 h
How it was run: (§2)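 NCI in vitro panel screen. Compounds tested at five 10-fold dilutions, 10^-4 to 10^-8 M. Cells in 96-well plates were exposed for the last 48 h of a 72 h incubation. Viability/growth was read by sulforhodamine B protein assay. GI50 is the concentration giving 50% growth inhibition. Values beyond the tested range are reported as greater or less than the maximum or minimum concentration.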

UACC-62 = test: Growth inhibition of human UACC62 cells after 48 hrs by sulforhodamine B assay; format: functional; conditions: UACC-62, 48 h; how it was run: as §2
M14 = test: Growth inhibition of human M14 cells after 48 hrs by sulforhodamine B assay; format: functional; conditions: M14, 48 h; how it was run: as §1
OVCAR-4 = test: Growth inhibition of human OVCAR4 cells after 48 hrs by sulforhodamine B assay; format: functional; conditions: OVCAR-4, 48 h; how it was run: as §1
KM12 = test: Growth inhibition of human KM12 cells after 48 hrs by sulforhodamine B assay; format: functional; conditions: KM12, 48 h; how it was run: as §1
PC-3 = test: Growth inhibition of human PC3 cells after 48 hrs by sulforhodamine B assay; format: functional; conditions: PC-3, 48 h; how it was run: as §1
LOX IMVI = test: Growth inhibition of human LOXIMVI cells after 48 hrs by sulforhodamine B assay; format: functional; how it was run: as §1
K562 = test: Growth inhibition of human K562 cells after 48 hrs by sulforhodamine B assay; format: functional; conditions: K562, 48 h; how it was run: as §1
U-251 = test: Growth inhibition of human U251 cells after 48 hrs by sulforhodamine B assay; format: functional; conditions: U-251, 48 h; how it was run: as §2
MDA-MB-435 = test: Growth inhibition of human MDA-MB-435 cells after 48 hrs by sulforhodamine B assay; format: functional; conditions: MDA-MB-435, 48 h; how it was run: as §1
NCI-H322M = test: Growth inhibition of human NCI-H322M cells after 48 hrs by sulforhodamine B assay; format: functional; how it was run: as §1
SNB-75 = test: Growth inhibition of human SNB75 cells after 48 hrs by sulforhodamine B assay; format: functional; conditions: SNB-75, 48 h; how it was run: as §2
OVCAR-8 = test: Growth inhibition of human OVCAR8 cells after 48 hrs by sulforhodamine B assay; format: functional; conditions: OVCAR-8, 48 h; how it was run: as §1
HL-60(TB) = test: Growth inhibition of human HL-60(TB) cells after 48 hrs by sulforhodamine B assay; format: functional; conditions: HL-60, 48 h
How it was run: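 NCI 60-cell-line screen protocol: cells exposed to compound at five 10-fold dilutions from 10^-4 to 10^-8 M for the last 48 h of a 72 h incubation. Sulforhodamine B protein assay estimated viability/growth. GI50 (50% growth inhibition) derived; where not reached or exceeded, reported as greater or less than the highest or lowest concentration tested.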

HOP-92 = test: Growth inhibition of human HOP92 cells after 48 hrs by sulforhodamine B assay; format: functional; conditions: HOP-92, 48 h; how it was run: as §1
SK-MEL-5 = test: Growth inhibition of human SK-MEL-5 cells after 48 hrs by sulforhodamine B assay; format: functional; conditions: SK-MEL-5, 48 h; how it was run: as §1
UO-31 = test: Growth inhibition of human UO31 cells after 48 hrs by sulforhodamine B assay; format: functional; conditions: UO-31, 48 h; how it was run: as §2
786-0 = test: Growth inhibition of human 786-0 cells after 48 hrs by sulforhodamine B assay; format: functional; conditions: 786-0, 48 h; how it was run: as §1
COLO 205 = test: Growth inhibition of human COLO205 cells after 48 hrs by sulforhodamine B assay; format: functional; conditions: COLO 205, 48 h; how it was run: as §1
SK-MEL-28 = test: Growth inhibition of human SK-MEL-28 cells after 48 hrs by sulforhodamine B assay; format: functional; conditions: SK-MEL-28, 48 h; how it was run: as §1
Malme-3M = test: Growth inhibition of human MALME-3M cells after 48 hrs by sulforhodamine B assay; format: functional; how it was run: as §1
T47D = test: Growth inhibition of human T47D cells after 48 hrs by sulforhodamine B assay; format: functional; how it was run: as §2
HCT-116 = test: Growth inhibition of human HCT116 cells after 48 hrs by sulforhodamine B assay; format: functional; conditions: HCT-116, 48 h; how it was run: as §1
SK-OV-3 = test: Growth inhibition of human SKOV3 cells after 48 hrs by sulforhodamine B assay; format: functional; conditions: SK-OV-3, 48 h; how it was run: as §1
SNB-19 = test: Growth inhibition of human SNB19 cells after 48 hrs by sulforhodamine B assay; format: functional; conditions: SNB-19, 48 h; how it was run: as §2
NCI-H460 = test: Growth inhibition of human NCI-H460 cells after 48 hrs by sulforhodamine B assay; format: functional; conditions: NCI-H460, 48 h; how it was run: as §1
SN12C = test: Growth inhibition of human SN12C cells after 48 hrs by sulforhodamine B assay; format: functional; how it was run: as §2
SR = test: Growth inhibition of human SR cells after 48 hrs by sulforhodamine B assay; format: functional; how it was run: as §2
EKVX = test: Growth inhibition of human EKVX cells after 48 hrs by sulforhodamine B assay; format: functional; how it was run: as §1
ACHN = test: Growth inhibition of human ACHN cells after 48 hrs by sulforhodamine B assay; format: functional; how it was run: as §1
TK-10 = test: Growth inhibition of human TK10 cells after 48 hrs by sulforhodamine B assay; format: functional; conditions: TK-10, 48 h; how it was run: as §2
[1] = Growth inhibition of human […] cells after 48 hrs by sulforhodamine B assay; format: functional; how it was run: as §1
RXF 393 = test: Growth inhibition of human RXF393 cells after 48 hrs by sulforhodamine B assay; format: functional; conditions: RXF 393, 48 h; how it was run: as §1
A549 = test: Growth inhibition of human A549 cells after 48 hrs by sulforhodamine B assay; format: functional; conditions: A549, 48 h; how it was run: as §1
HT-29 = test: Growth inhibition of human HT-29 cells after 48 hrs by sulforhodamine B assay; format: functional; conditions: HT-29, 48 h; how it was run: as §1
MT4 = test: Antiproliferative activity against human MT4 cells assessed as reduction of growth by MTT assay; format: functional, cell-based
How it was run: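 MT-4 lymphoblastoid T cells (ATCC) in RPMI 1640 with 10% FCS, penicillin/streptomycin, checked for mycoplasma. 1 × 10⁴ mock-infected cells per well with serial dilutions from a 100 mM DMSO stock. Incubated 4 days at 37 °C, viable cells counted by MTT. IC50 versus untreated controls by linear regression. Mean of three separate experiments.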

SF-295 = test: Growth inhibition of human SF295 cells after 48 hrs by sulforhodamine B assay; format: functional; conditions: SF-295, 48 h; how it was run: as §1
MDA-MB-231 = test: Growth inhibition of human MDA-MB-231 cells after 48 hrs by sulforhodamine B assay; format: functional; conditions: MDA-MB-231, 48 h; how it was run: as §1
CCRF-CEM = test: Growth inhibition of human CCRF-CEM cells after 48 hrs by sulforhodamine B assay; format: functional; how it was run: as §1
CAKI-1 = test: Growth inhibition of human Caki1 cells after 48 hrs by sulforhodamine B assay; format: functional; conditions: CAKI-1, 48 h; how it was run: as §1
MOLT-4 = test: Growth inhibition of human MOLT4 cells after 48 hrs by sulforhodamine B assay; format: functional; conditions: MOLT-4, 48 h; how it was run: as §1
SK-MEL-2 = test: Growth inhibition of human SK-MEL-2 cells after 48 hrs by sulforhodamine B assay; format: functional; conditions: SK-MEL-2, 48 h; how it was run: as §1

For `N#C/C(=C\N1CCN(C(=O)c2ccco2)C1=S)C(=O)c1ccccc1`, the GI50 (OVCAR-3) was 18.2 µM, the GI50 (HOP-62) was 22 µM and the GI50 (DU-145) was 5 µM. It also gave a GI50 (SF-539) of 2.2 µM, a GI50 (MCF7) of 4.5 µM and a GI50 (IGROV-1) of 19.4 µM. For the same compound, the GI50 (BT-549) was 7.8 µM, the GI50 (NCI-H23) was 15.2 µM and the GI50 (HCT-15) was 5.7 µM. The GI50 (SF-268) was 31.2 µM, the GI50 (NCI-H522) was 3.7 µM and the GI50 (SW-620) was 5.9 µM. It also gave a GI50 (UACC-62) of 12.9 µM, a GI50 (M14) of 14.9 µM and a GI50 (OVCAR-4) of 29.8 µM. The GI50 (KM12) was 6.5 µM, the GI50 (PC-3) was 31.7 µM and the GI50 (LOX IMVI) was 17.9 µM. The GI50 (K562) was 5.5 µM, the GI50 (U-251) was 17 µM and the GI50 (MDA-MB-435) was 11 µM. The GI50 (NCI-H322M) was 23.4 µM, the GI50 (SNB-75) was 68.2 µM and the GI50 (OVCAR-8) was 25.4 µM. The GI50 (HL-60(TB)) was 31.5 µM, the GI50 (HOP-92) was 26.9 µM and the GI50 (SK-MEL-5) was 8.3 µM. The GI50 (UO-31) was 10.2 µM, the GI50 (786-0) was 16.1 µM and the GI50 (COLO 205) was 23.2 µM. It also gave a GI50 (SK-MEL-28) of 28 µM, a GI50 (Malme-3M) of 30.7 µM and a GI50 (T47D) of 7.2 µM. It also gave a GI50 (HCT-116) of 9.1 µM, a GI50 (SK-OV-3) of 37.4 µM and a GI50 (SNB-19) of 39.7 µM. For the same compound, the GI50 (NCI-H460) was 9.5 µM, the GI50 (SN12C) was 8.6 µM and the GI50 (SR) was 2.8 µM. For the same compound, the GI50 (EKVX) was 17.8 µM, the GI50 (ACHN) was 16.6 µM and the GI50 (TK-10) was 10.5 µM. For the same compound, the GI50 [1] was 5.6 µM, the GI50 (RXF 393) was 4.1 µM and the GI50 (A549) was 22 µM. The GI50 (HT-29) was 30.5 µM, the IC50 (MT4) was 3 µM and the GI50 (SF-295) was 43.6 µM. The GI50 (MDA-MB-231) was 13.7 µM, the GI50 (CCRF-CEM) was 41.9 µM and the GI50 (CAKI-1) was 12.5 µM. For the same compound, the GI50 (MOLT-4) was 43.7 µM and the GI50 (SK-MEL-2) was 3.7 µM.
